Values after ≈ are worked out from the molar mass of the structure shown.
Columns and labels:
Bacillus subtilis [1] = test: Antimicrobial activity against Bacillus subtilis after 24 hrs by micro-dilution susceptibility method; assay type: functional
In short: (§1)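 Broth microdilution in Müller-Hinton broth against S. aureus IFO 3060, B. subtilis IFO 3007, E. coli IFO 3301 and P. aeruginosa IFO 3448. These are the same standard strains used in the disc-diffusion primary screen. Compounds were solubilized in DMSO. MIC recorded as the minimal inhibitory concentration.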

Bacillus subtilis [2] = test: Antimicrobial activity against Bacillus subtilis at 100 ug after 24 hrs by agar disc diffusion method; assay type: functional; details: read-out: DIZ
In short: (§2)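 Agar disc diffusion on Müller-Hinton agar. Sterile 8 mm filter-paper discs were moistened with the compound in DMSO. Strains were B. subtilis IFO 3007 and M. luteus IFO 3232. Plates were incubated at 37 °C, and growth-inhibition zone diameters were measured in mm after 24 h. DMSO served as the solvent control.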

Staphylococcus aureus [3] = test: Antimicrobial activity against Staphylococcus aureus at 100 ug after 24 hrs by agar disc diffusion method; assay type: functional; details: read-out: DIZ
Escherichia coli [4] = test: Antimicrobial activity against Escherichia coli after 24 hrs by micro-dilution susceptibility method
Micrococcus luteus [5] = test: Antimicrobial activity against Micrococcus luteus after 24 hrs by micro-dilution susceptibility method; assay type: functional
In short: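 MIC by broth microdilution in Müller-Hinton broth against M. luteus IFO 3232, the same strain used in the disc-diffusion primary screen.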

Pseudomonas aeruginosa [6] = test: Antimicrobial activity against Pseudomonas aeruginosa after 24 hrs by micro-dilution susceptibility method; assay type: functional; in short: as §1
Escherichia coli [7] = test: Antimicrobial activity against Escherichia coli at 100 ug after 24 hrs by agar disc diffusion method; assay type: functional; details: read-out: DIZ
Pseudomonas aeruginosa [8] = test: Antimicrobial activity against Pseudomonas aeruginosa at 100 ug after 24 hrs by agar disc diffusion method; assay type: functional; details: read-out: DIZ
Staphylococcus aureus [9] = test: Antimicrobial activity against Staphylococcus aureus after 24 hrs by micro-dilution susceptibility method; assay type: functional; in short: as §1
Micrococcus luteus [10] = test: Antimicrobial activity against Micrococcus luteus at 100 ug after 24 hrs by agar disc diffusion method; assay type: functional; details: read-out: DIZ; in short: as §2
Staphylococcus aureus [11] = test: Antimicrobial activity against Staphylococcus aureus at 200 ug after 24 hrs by agar disc diffusion method; assay type: functional; details: read-out: DIZ
Escherichia coli [12] = test: Antimicrobial activity against Escherichia coli at 200 ug after 24 hrs by agar disc diffusion method; assay type: functional; details: read-out: DIZ
Dihydrofolate reductase = molecular target: T1, Dihydrofolate reductase (Bos taurus, UniProt P00376); test: Inhibition of bovine DHFR after 2 mins by spectrophotometry
T1 sequence (P00376 whole entry): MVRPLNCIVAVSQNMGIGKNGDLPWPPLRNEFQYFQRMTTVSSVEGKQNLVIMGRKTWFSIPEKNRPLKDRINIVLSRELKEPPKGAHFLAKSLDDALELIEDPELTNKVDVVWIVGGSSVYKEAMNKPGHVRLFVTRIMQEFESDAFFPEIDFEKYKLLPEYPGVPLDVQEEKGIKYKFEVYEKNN

Bacillus subtilis [13] = test: Antimicrobial activity against Bacillus subtilis at 200 ug after 24 hrs by agar disc diffusion method; assay type: functional; details: read-out: DIZ
Micrococcus luteus [14] = test: Antimicrobial activity against Micrococcus luteus at 200 ug after 24 hrs by agar disc diffusion method; assay type: functional; details: read-out: DIZ
Pseudomonas aeruginosa [15] = test: Antimicrobial activity against Pseudomonas aeruginosa at 200 ug after 24 hrs by agar disc diffusion method; assay type: functional; details: read-out: DIZ

SMILES	MIC (Bacillus subtilis [1]) [µg/mL]	zone of inhibition at 100 µg/disc (Bacillus subtilis [2]) [mm]	zone of inhibition at 100 µg/disc (Staphylococcus aureus [3]) [mm]	MIC (Escherichia coli [4]) [µg/mL]	MIC (Micrococcus luteus [5]) [µg/mL]	MIC (Pseudomonas aeruginosa [6]) [µg/mL]	zone of inhibition at 100 µg/disc (Escherichia coli [7]) [mm]	zone of inhibition at 100 µg/disc (Pseudomonas aeruginosa [8]) [mm]	MIC (Staphylococcus aureus [9]) [µg/mL]	zone of inhibition at 100 µg/disc (Micrococcus luteus [10]) [mm]	zone of inhibition at 200 µg/disc (Staphylococcus aureus [11]) [mm]	zone of inhibition at 200 µg/disc (Escherichia coli [12]) [mm]	IC50 (Dihydrofolate reductase) [µM]	zone of inhibition at 200 µg/disc (Bacillus subtilis [13]) [mm]	zone of inhibition at 200 µg/disc (Micrococcus luteus [14]) [mm]	zone of inhibition at 200 µg/disc (Pseudomonas aeruginosa [15]) [mm]
CC(=O)NS(=O)(=O)c1ccc(N)cc1 [SULFACETAMIDE]	2 (≈ 9.34 µM)	22	20	1 (≈ 4.67 µM)	2 (≈ 9.34 µM)	2 (≈ 9.34 µM)	28	25	2 (≈ 9.34 µM)	18	–	–	–	–	–	–
CCOC(=O)c1nc(N)sc1Sc1nc2ccc(C)cc2c(=O)n1Cc1ccccc1	2 (≈ 4.42 µM)	–	–	2 (≈ 4.42 µM)	4 (≈ 8.84 µM)	4 (≈ 8.84 µM)	–	–	2 (≈ 4.42 µM)	–	24	24	4	26	20	18

From ChEMBL document CHEMBL2375290, “Nonclassical antifolates, part 3: synthesis, biological evaluation and molecular modeling study of some new 2-heteroarylthio-quinazolin-4-ones” (Eur J Med Chem, 2013)
